From ChEMBL document CHEMBL1122835, “Synthesis and pharmacology of the potent angiotensin-converting enzyme inhibitor N-[1(S)-(ethoxycarbonyl)-3-phenylpropyl]-(S)-alanyl-(S)-pyroglutamic acid” (J Med Chem, 1985)
One block for each compound: values may come before it.

How the values were obtained:
[1] = target: T1, Angiotensin-converting enzyme (Rattus norvegicus) (UniProt P47820); assay: Inhibitory activity was determined against Angiotensin I converting enzyme; type: functional
T1 sequence (whole entry): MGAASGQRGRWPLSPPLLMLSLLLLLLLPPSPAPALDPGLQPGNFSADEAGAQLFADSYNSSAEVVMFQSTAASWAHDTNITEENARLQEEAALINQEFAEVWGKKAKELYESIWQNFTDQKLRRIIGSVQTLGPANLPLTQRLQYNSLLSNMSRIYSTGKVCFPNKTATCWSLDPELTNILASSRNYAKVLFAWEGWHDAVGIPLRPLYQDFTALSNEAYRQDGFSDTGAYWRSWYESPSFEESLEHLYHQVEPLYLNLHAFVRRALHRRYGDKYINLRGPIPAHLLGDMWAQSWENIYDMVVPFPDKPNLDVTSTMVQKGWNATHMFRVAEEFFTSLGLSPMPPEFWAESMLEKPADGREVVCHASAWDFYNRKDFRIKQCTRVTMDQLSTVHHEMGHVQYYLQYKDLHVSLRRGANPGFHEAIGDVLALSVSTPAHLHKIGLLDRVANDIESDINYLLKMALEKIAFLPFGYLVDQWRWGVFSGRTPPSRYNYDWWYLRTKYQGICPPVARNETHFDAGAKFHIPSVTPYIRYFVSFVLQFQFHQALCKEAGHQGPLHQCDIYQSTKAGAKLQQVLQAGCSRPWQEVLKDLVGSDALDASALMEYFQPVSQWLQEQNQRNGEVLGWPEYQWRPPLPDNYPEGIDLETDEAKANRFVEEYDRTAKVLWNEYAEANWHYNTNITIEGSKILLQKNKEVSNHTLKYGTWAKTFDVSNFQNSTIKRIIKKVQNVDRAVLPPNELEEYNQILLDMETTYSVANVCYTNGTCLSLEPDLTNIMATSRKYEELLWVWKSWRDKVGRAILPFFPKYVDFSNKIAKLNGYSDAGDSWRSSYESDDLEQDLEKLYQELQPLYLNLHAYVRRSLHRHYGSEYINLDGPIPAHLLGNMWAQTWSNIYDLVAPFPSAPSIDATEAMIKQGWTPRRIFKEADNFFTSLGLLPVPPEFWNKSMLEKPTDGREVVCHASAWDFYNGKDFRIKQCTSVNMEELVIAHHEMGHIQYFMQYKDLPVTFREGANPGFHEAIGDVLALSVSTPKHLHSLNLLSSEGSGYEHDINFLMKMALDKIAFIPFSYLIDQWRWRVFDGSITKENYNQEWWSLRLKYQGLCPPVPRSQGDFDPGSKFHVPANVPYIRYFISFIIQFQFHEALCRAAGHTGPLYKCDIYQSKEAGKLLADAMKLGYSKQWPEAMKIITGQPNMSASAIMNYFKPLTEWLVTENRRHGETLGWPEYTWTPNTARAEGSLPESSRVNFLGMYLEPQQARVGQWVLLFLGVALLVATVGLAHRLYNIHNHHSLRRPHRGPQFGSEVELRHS

[2] = Half life was determined; type: ADME; details: rat
How it was run: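 Rats anesthetized with pentobarbital/barbital received a single iv dose, 0.2 or 0.08 mg/kg. AI 0.3 μg/kg iv given at 5 min, then every 10 min for 210 min. Half-life = time for the AI pressor response to fall to 50% of its peak inhibition.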

[3] = test system: Rattus norvegicus; assay: Percent change was determined in bradykinin depressor response in anesthetized normotensive rat, administered intravenously at dose 0.0033 mg/kg; type: functional; details: route intravenous
How it was run: (§1)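 Anesthetized (pentobarbital/barbital ip) male Charles River CD rats, 380–500 g, kept at 37 °C. Femoral artery blood pressure recorded. Control depressor response to bradykinin 1 μg/kg iv, then cumulative iv drug in 0.9% saline (1 mL/kg), 0.0033–0.27 mg/kg. Bk challenge 5 min after each dose. ED50 = dose giving a 50% change from control, by linear regression; N = 8.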

[4] = test system: Rattus norvegicus; assay: Percent change was determined in bradykinin depressor response in anesthetized normotensive rat, administered intravenously at dose 0.010 mg/kg; type: functional; details: dose 0.01 mg/kg; route intravenous
How it was run: (§2)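 Male Charles River CD rats (380–500 g), pentobarbital Na 15 mg/kg plus barbital 220 mg/kg ip, tracheotomized, femoral artery/vein cannulated, kept at 37 °C. Control bradykinin 1 μg/kg iv depressor response, separate from angiotensin tests; drug iv in 0.9% saline (1 mL/kg, free base) 10 min later, Bk 5 min after each cumulative dose (0.0033–0.27 mg/kg). Maximum fall in arterial pressure versus control response; N = 8.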

[5] = test system: Rattus norvegicus; assay: Percent change was determined in bradykinin depressor response in anesthetized normotensive rat, administered intravenously at dose 0.030 mg/kg; type: functional; details: dose 0.03 mg/kg; route intravenous; how it was run: as §2
[6] = test system: Rattus norvegicus; assay: Percent change was determined in bradykinin depressor response n anesthetized normotensive rat, administered intravenously at dose 0.090 mg/kg; type: functional; details: dose 0.09 mg/kg; route intravenous; how it was run: as §2
[7] = test system: Rattus norvegicus; assay: Percent decrease in angiotensin I pressor response was measured in rat, administered intravenously at dose 0.010 mg/kg; type: functional; details: dose 0.01 mg/kg; route intravenous
How it was run: (§3)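 Anesthetized (pentobarbital Na 15 mg/kg + barbital 220 mg/kg ip), tracheotomized male Charles River CD rats, 380–500 g, femoral cannulas, heated board at 37 °C. Control pressor responses to angiotensin I 0.3 μg/kg then angiotensin II 0.1 μg/kg iv; drug iv in 0.9% saline (free base), AI and AII repeated at 5-min intervals, cumulative 0.01–0.81 mg/kg. Peak arterial pressure rise versus control.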

[8] = test system: Rattus norvegicus; assay: Percent decrease in angiotensin I pressor response was measured in rat, administered intravenously at dose 0.030 mg/kg; type: functional; details: dose 0.03 mg/kg; route intravenous; how it was run: as §3
[9] = test system: Rattus norvegicus; assay: Percent decrease in angiotensin I pressor response was measured in rat, administered intravenously at dose 0.090 mg/kg; type: functional; details: dose 0.09 mg/kg; route intravenous; how it was run: as §3
[10] = test system: Rattus norvegicus; assay: Percent decrease in angiotensin I pressor response was measured in rat, administered intravenously at dose 0.27 mg/kg; type: functional; details: route intravenous; how it was run: as §3
[11] = test system: Rattus norvegicus; assay: Percent decrease in angiotensin I pressor response was measured in rat, administered intravenously at dose 0.81 mg/kg; type: functional; details: route intravenous; how it was run: as §3
[12] = test system: Rattus norvegicus; assay: Hypotensive activity was determined in low-sodium treated rat, dose 10 mg/kg administered orally at 2 hr; type: functional; details: route oral
How it was run: (§4)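 Male CD rats, 11 weeks old, kept on a sodium-deficient diet for 3 weeks and fasted overnight, were dosed orally with aqueous solutions (5 mL/kg), water as control. Systolic pressure measured by tail cuff at the stated post-dose time. ANOVA with Duncan's test.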

[13] = test system: Rattus norvegicus; assay: Hypotensive activity was determined in low-sodium treated rat, dose 10 mg/kg administered orally at 5 hr; type: functional; details: route oral; how it was run: as §4
[14] = test system: Rattus norvegicus; assay: Hypotensive activity was determined in low-sodium treated rat, dose 3 mg/kg administered orally at 2 hr; type: functional; details: route oral; how it was run: as §4
[15] = test system: Rattus norvegicus; assay: Hypotensive activity was determined in low-sodium treated rat, dose 30 mg/kg administered orally at 2 hr; type: functional; details: route oral; how it was run: as §4
[16] = test system: Rattus norvegicus; assay: Hypotensive activity was determined in low-sodium treated rat, dose 30 mg/kg administered orally at 5 hr; type: functional; details: route oral; how it was run: as §4
[17] = test system: Rattus norvegicus; assay: Hypotensive activity was determined in low-sodium treated rat, dose 3 mg/kg administered orally at 5 hr; type: functional; details: route oral; how it was run: as §4
[18] = test system: Rattus norvegicus; assay: Decrease in systolic blood pressure of Spontaneous Hypertensive Rats (SHR) pretreated with hydrochlorothiazide upon oral administration at 3 mm/kg; type: functional, Artery
How it was run: (§5)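 Male SHR, 13 weeks old, given HCTZ 25 mg/kg po in 0.25% methylcellulose daily for 3 days. Drug given orally in water (5 mL/kg) 1 h after the third dose. Tail-cuff systolic pressure and pulse-count heart rate taken 1.5 h later after 20 min warming at 38 °C. ANOVA with Duncan's test; ED30 by linear regression.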

[19] = test system: Rattus norvegicus; assay: Decrease in systolic blood pressure of Spontaneous Hypertensive Rats (SHR) pretreated with hydrochlorothiazide upon oral administration at 10 mm/kg; type: functional, Artery; how it was run: as §5
[20] = test system: Rattus norvegicus; assay: Decrease in systolic blood pressure of Spontaneous Hypertensive Rats (SHR) pretreated with hydrochlorothiazide upon oral administration at 30 mm/kg; type: functional, Artery; how it was run: as §5
[21] = species: Rattus norvegicus; assay: Dose required to reduce systolic blood pressure by 30 mmHg; type: functional; details: Artery; how it was run: as §5
[22] = species: Rattus norvegicus; assay: Effective dose was determined to increase the vasoResponse in rat; type: functional; how it was run: as §1
[23] = test system: Rattus norvegicus; assay: Effective dose to produce AcE inhibition in rat, administered intravenously; type: functional; details: iv
How it was run: (§6)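 Male Charles River CD rats, 380–500 g, anesthetized with pentobarbital Na 15 mg/kg plus barbital 220 mg/kg ip, held at 37 °C. Femoral artery pressure recorded. AI 0.3 μg/kg and AII 0.1 μg/kg given iv as challenges. Cumulative iv drug in saline, 0.01–0.81 mg/kg, each dose followed by AI/AII challenges at 5-min intervals. ED50 = 50% change from control response, by linear regression.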

[24] = test system: Rattus norvegicus; assay: Change in heart rate was determined at a dose 30 mg/kg; type: functional; how it was run: as §5
[25] = test system: Rattus norvegicus; assay: Change in heart rate was determined at a dose 3 mg/kg; type: functional; how it was run: as §5
[26] = test system: Rattus norvegicus; assay: Effect on vasopressor response caused by angiotensin I (AI) in anesthetized normotensive rat, administered intravenously at dose 0.010 mg/kg; type: functional; details: dose 0.01 mg/kg; route intravenous; how it was run: as §6
[27] = test system: Rattus norvegicus; assay: Effect on vasopressor response caused by angiotensin I (AI) in anesthetized normotensive rat, administered intravenously at dose 0.030 mg/kg; type: functional; details: dose 0.03 mg/kg; route intravenous; how it was run: as §6
[28] = test system: Rattus norvegicus; assay: Effect on vasopressor response caused by angiotensin I (AI) in anesthetized normotensive rat, administered intravenously at dose 0.090 mg/kg; type: functional; details: dose 0.09 mg/kg; route intravenous; how it was run: as §6
[29] = test system: Rattus norvegicus; assay: Effect on vasopressor response caused by angiotensin I (AI) in anesthetized normotensive rat, administered intravenously at dose 0.27 mg/kg; type: functional; details: route intravenous; how it was run: as §6
[30] = test system: Rattus norvegicus; assay: Effect on vasopressor response caused by angiotensin I (AI) in anesthetized normotensive rat, administered intravenously at dose 0.81 mg/kg; type: functional; details: route intravenous; how it was run: as §6
[31] = test system: Rattus norvegicus; assay: Activity against the bradykinin Response in anesthetized normotensive rat, administered intravenously at dose 0.0033 mg/kg; type: functional; details: route intravenous; how it was run: as §1
[32] = test system: Rattus norvegicus; assay: Activity against the bradykinin Response in anesthetized normotensive rat, administered intravenously at dose 0.010 mg/kg; type: functional; details: dose 0.01 mg/kg; route intravenous; how it was run: as §1
[33] = test system: Rattus norvegicus; assay: Activity against the bradykinin Response in anesthetized normotensive rat, administered intravenously at dose 0.030 mg/kg; type: functional; details: dose 0.03 mg/kg; route intravenous; how it was run: as §1
[34] = test system: Rattus norvegicus; assay: Activity against the bradykinin Response in anesthetized normotensive rat, administered intravenously at dose 0.090 mg/kg; type: functional; details: dose 0.09 mg/kg; route intravenous; how it was run: as §1
[35] = test system: Rattus norvegicus; assay: Change in heart rate was determined at a dose 10 mg/kg; type: functional; how it was run: as §5

ED50 [1]: 4 mg/kg
Structure (SMILES): CCOC(=O)[C@H](CCc1ccccc1)N[C@H](C)C(=O)N1C(=O)CC[C@H]1C(=O)O

half-life [2]: 2.5 h
Structure (SMILES): CCOC(=O)[C@H](CCc1ccccc1)N[C@@H](C)C(=O)N1CCC[C@H]1C(=O)O [ENALAPRIL]
Change [3]: -7%
Change [4]: 55%
Change [5]: 110%
Change [6]: 107%
Decrease [7]: 14%
Decrease [8]: 37%
Decrease [9]: 60%
Decrease [10]: 81%
Decrease [11]: 84%
Activity [12]: 138 mmHg
Activity [13]: 123 mmHg
Activity [14]: 148 mmHg
Activity [15]: 134 mmHg
Activity [16]: 128 mmHg
Activity [17]: 128 mmHg
Blood pressure [18]: 199 mmHg
Blood pressure [19]: 169 mmHg
Blood pressure [20]: 163 mmHg
ED30 [21]: 1.5 mg/kg
ED50 [22]: 0.0097 mg/kg
ED50 [23]: 0.066 mg/kg
Heart rate [24]: 386 beats min-1
Heart rate [25]: 378 beats min-1
Response [26]: 37 mmHg
Response [27]: 27 mmHg
Response [28]: 17 mmHg
Response [29]: 8 mmHg
Response [30]: 7 mmHg
Response [31]: -27 mmHg
Response [32]: -45 mmHg
Response [33]: -61 mmHg
Response [34]: -60 mmHg
Heart rate [35]: 380 beats min-1
